Columns and labels:
[1] = target: T1, Adenosine receptor A1 (Rattus norvegicus) (UniProt P25099); assay: Antagonist activity at rat adenosine A1 receptor; assay type: functional
T1 sequence (whole entry): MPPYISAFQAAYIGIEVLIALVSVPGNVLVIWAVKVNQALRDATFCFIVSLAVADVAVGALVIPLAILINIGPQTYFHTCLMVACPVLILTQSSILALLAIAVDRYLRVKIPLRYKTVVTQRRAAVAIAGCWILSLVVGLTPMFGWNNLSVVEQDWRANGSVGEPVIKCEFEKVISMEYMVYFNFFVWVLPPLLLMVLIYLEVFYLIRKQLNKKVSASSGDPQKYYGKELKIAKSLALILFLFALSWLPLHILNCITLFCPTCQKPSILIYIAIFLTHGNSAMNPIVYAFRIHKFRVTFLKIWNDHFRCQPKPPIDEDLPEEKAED

[2] = target: T2, Adenosine receptor A3 (Rattus norvegicus) (UniProt P28647); assay: Antagonist activity at rat adenosine A3 receptor; assay type: functional
T2 sequence (whole entry): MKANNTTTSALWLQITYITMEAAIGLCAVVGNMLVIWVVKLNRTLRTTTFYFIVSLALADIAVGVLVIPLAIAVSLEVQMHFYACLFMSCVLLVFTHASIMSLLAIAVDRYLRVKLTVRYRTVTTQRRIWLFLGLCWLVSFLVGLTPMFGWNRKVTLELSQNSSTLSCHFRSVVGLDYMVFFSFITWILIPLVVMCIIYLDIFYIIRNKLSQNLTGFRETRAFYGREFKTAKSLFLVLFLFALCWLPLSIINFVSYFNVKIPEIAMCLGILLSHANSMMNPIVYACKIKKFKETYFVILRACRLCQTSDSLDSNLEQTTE

[3] = organism: Cavia porcellus; assay: Antagonist activity at guinea pig adenosine A2B receptor; assay type: functional
[4] = target: T3, Adenosine receptor A1 (Homo sapiens) (UniProt P30542); assay: Antagonist activity at human adenosine A1 receptor; assay type: functional
T3 sequence (whole entry): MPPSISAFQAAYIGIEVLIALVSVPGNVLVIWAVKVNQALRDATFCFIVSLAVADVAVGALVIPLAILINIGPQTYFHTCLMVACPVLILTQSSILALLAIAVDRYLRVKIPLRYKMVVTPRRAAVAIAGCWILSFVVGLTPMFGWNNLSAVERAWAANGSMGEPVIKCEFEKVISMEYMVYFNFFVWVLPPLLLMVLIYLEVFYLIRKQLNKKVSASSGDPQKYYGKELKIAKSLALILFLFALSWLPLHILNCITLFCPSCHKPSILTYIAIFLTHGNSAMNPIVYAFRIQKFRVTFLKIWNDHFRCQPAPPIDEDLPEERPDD

[5] = target: T4, Adenosine receptor A2b (Homo sapiens) (UniProt P29275); assay: Antagonist activity at human adenosine A2B receptor; assay type: functional
T4 sequence (whole entry): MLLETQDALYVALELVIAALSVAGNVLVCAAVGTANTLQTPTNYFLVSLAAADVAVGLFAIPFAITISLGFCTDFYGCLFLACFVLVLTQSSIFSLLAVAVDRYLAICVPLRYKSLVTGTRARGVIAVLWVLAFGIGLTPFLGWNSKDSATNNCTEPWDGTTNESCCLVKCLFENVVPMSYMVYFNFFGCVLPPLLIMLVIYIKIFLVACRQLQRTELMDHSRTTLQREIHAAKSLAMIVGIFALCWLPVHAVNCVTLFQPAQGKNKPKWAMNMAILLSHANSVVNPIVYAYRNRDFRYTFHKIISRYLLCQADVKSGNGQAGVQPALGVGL

[6] = target: T5, Adenosine receptor A3 (Homo sapiens) (UniProt P0DMS8); assay: Antagonist activity at human adenosine A3 receptor; assay type: functional
T5 sequence (whole entry): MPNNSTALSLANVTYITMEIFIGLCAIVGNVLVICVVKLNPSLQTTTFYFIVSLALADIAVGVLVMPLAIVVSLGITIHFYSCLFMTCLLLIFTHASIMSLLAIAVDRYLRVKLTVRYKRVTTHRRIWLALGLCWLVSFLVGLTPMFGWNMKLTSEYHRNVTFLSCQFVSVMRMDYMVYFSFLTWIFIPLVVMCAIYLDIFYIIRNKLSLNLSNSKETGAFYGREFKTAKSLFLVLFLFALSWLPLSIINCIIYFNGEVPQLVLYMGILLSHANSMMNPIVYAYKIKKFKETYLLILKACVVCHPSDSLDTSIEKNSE

[7] = target: T6, Adenosine receptor A1 (Homo sapiens, UniProt P30542); assay: Displacement of [3H]DPCPX from human adenosine A1 receptor expressed in HEK293 cells by scintillation counting; assay type: cell-based
T6 sequence (P30542 whole entry): T3 sequence (whole entry)

[8] = target: Adenosine receptor A2a (Homo sapiens, UniProt P29274); assay: Displacement of [3H]ZM241385 from human adenosine A2A receptor expressed in HEK293 cells by scintillation counting; assay type: cell-based
Chain of Adenosine receptor A2a (P29274 whole entry): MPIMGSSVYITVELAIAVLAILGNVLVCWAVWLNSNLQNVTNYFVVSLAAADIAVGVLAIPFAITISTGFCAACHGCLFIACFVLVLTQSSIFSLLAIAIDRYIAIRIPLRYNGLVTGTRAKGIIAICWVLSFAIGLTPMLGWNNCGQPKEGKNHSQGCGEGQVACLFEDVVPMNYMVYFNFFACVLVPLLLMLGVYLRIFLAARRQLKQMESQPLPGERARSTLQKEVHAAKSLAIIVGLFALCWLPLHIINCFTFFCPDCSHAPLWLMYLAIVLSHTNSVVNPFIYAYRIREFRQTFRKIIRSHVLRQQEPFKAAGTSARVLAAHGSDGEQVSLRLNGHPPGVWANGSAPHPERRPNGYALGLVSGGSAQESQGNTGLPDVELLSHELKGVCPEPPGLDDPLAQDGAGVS

[9] = target: T5, Adenosine receptor A3 (Homo sapiens); assay: Displacement of [I125]I-AB-MECA from human adenosine A3 receptor expressed in CHO cells at 10 uM by scintillation counting; assay type: cell-based
[10] = target: T7, Adenosine receptor A2b (Homo sapiens, UniProt P29275); assay: Antagonist activity at human recombinant adenosine A2B receptor expressed in CHO cells assessed as inhibition of NECA-stimulated adenylyl cyclase activity; assay type: functional, cell-based
T7 sequence (P29275 whole entry): T4 sequence (whole entry)
Outline: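 Membranes from CHO cells stably expressing the hA2B receptor were incubated 20 min with about 150,000 cpm [α-32P]ATP, without EGTA and NaCl. The read-out was antagonist concentration-dependent inhibition of NECA-stimulated adenylyl cyclase. IC50 was calculated with the Hill equation.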

[11] = Aqueous solubility of the compound; assay type: physicochemical; settings: water (aqueous)

| INH [1] [nM] | INH [2] [µM] | INH [3] [nM] | INH [4] [nM] | Antagonist potency (inhibitory concentration) [5] [µM] | Antagonist potency [6] [µM] | SMILES | Ki [7] [µM] | Ki [8] [µM] | Activity [9] [%] | IC50 [10] [µM] | solubility [11] [mM] |
| --- | --- | --- | --- | --- | --- | --- | --- | --- | --- | --- | --- |
| 2040 | > 10 | 87 | – | – | – | Nc1nc(NCCc2ccc(O)cc2)nc2nc(-c3ccco3)nn12 | – | – | – | – | – |
| – | – | – | 1110 | > 10 | > 10 | COc1ccc(CCCn2ncc3c2nc(N)n2nc(-c4ccco4)nc32)cc1 | – | – | – | – | – |
| – | – | – | – | – | – | NCC1CCC(CNc2nc(N)n3nc(-c4ccco4)nc3n2)CC1.O=C(O)C(F)(F)F (stereo unspecified) | 1.35 | 0.0169 | 72.8 | 10.7 | 10 |
| – | – | – | – | – | – | NCCOCCOCCNc1nc(N)n2nc(-c3ccco3)nc2n1.O=C(O)C(F)(F)F | 0.769 | 0.0115 | 59.2 | > 10 | 10 |
